Laboratory results: PubChem BioAssay
The source made the active and inactive calls.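 How the source made its calls, unless noted: active means viability loss from added drug above about 55%, and viability with drug at most 40%, in both replicates (limit read from the data, passing the limit was not always enough); inconclusive means both conditions met in only one replicate; inactive means neither replicate meets both conditions.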

Tests used:
[1] = SK-BR-3 cell growth inhibitors, pilot screen, 24 h, human (AID 572;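 active means viability at or below 10% of carrier control in both of two separate runs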;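 further: compound exposure lasted between 18 and 24 h rather than exactly 24 h; 100% = carrier-treated control wells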); conditions: SK-BR-3 viability, CellTiter-Glo luminescence, at 10 µM, stronger effect = lower value
[2] = HUVEC growth inhibition – cell-based, human, primary screen (AID 575;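 active means viability at or below 30% in both replicate assays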;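 further: 100% = median of untreated cell wells with 0.1% DMSO on each plate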); conditions: HUVEC proliferation, CellTiter-Glo luminescence, 72 h; at 10 µM; stronger effect = lower value
Outline: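 Test system – primary HUVEC, no more than 12 passages · Dosing – one dose, 10 µM final, 0.1% DMSO · Times – 72 h treatment at 37 °C · Measured by – ATP-based CellTiter-Glo luminescent read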

[3] = growth inhibitors of H69AR lung tumor, primary screen, human, duplicate replicates (AID 580;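 active means viability at or under a set limit in both replicates, limit being median viability minus 3 SD, cut at about 48% in these data, passing the limit was not always enough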;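 further: 100% = mean luminescence of untreated wells and 0% = no signal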); conditions: H69AR lung tumor cells viability, ATP luminescence, 72 h; at 10 µM; stronger effect = lower value
[4] = reversal of MRP1-mediated doxorubicin resistance, pilot screen, H69AR cells, doxorubicin co-treatment (AID 601); conditions: CellTiter-Glo, 72 h, at 10 µM; for differential viability (reversal): stronger effect = higher value
[5] = 384-well plate pilot, post-Golgi transport modulator project, inhibition of yeast transport mutant growth (AID 636; in the data active means inhibition above about 31%); conditions: absorbance 615 nm, about 18 h, stronger effect = higher value
[6] = growth suppression of yeast trafficking mutant, preliminary HTS, modulators of trafficking downstream of Golgi apparatus project, 1536-format plate, OD 615 nm (AID 637; in the data active means inhibition above about 30%); conditions: yeast transport mutant growth, absorbance 615 nm, 18 h; stronger effect = higher value
[7] = H69AR cells + 2 uM doxorubicin, measured here: viability with 2 uM doxorubicin, stronger effect = lower value
[8] = H69AR cells, compound alone cytotoxicity

| SMILES | viability [1] | viability [2] | viability [3] | differential viability (reversal) ([4]; H69AR cells + 2 uM doxorubicin) | viability [4, 7] | viability [4, 8] | inhibition [5] | inhibition [6] |
| --- | --- | --- | --- | --- | --- | --- | --- | --- |
| FC(F)(F)c1ccc(Sc2nnc(-c3cccs3)n2CC2CCCO2)nc1 (stereo unspecified) | 68% (inactive) | 104% (inactive) | 94.5% (inactive) | 6.06% (inactive) | 88.4% | 94.5% | -8.22% (inactive) | 2% (inactive) |
| CCN(CC)S(=O)(=O)c1ccc(NC(=O)c2cccc3c2C(=O)N(CCOC)C3)cc1 | 119% (inactive) | 109% (inactive) | 94.4% (inactive) | 9.21% (inactive) | 85.2% | 94.4% | -9.73% (inactive) | -5.45% (inactive) |
| CC(C)OC(=O)C1C2C=CC3(CN(Cc4cccs4)C(=O)C13)O2 (stereo unspecified) | 89% (inactive) | 96.7% (inactive) | 90.1% (inactive) | -3.73% (inactive) | 93.8% | 90.1% | -6.44% (inactive) | 2.42% (inactive) |
| C=CCN1C(=O)CS/C1=N/c1nccs1 | 65% (inactive) | 96.5% (inactive) | 98.4% (inactive) | 1.4% (inactive) | 97% | 98.4% | -8.9% (inactive) | -1.13% (inactive) |
| FC(F)Oc1cccc2cccnc12 | 89% (inactive) | 111% (inactive) | 94% (inactive) | 9.04% (inactive) | 84.9% | 94% | -3.33% (inactive) | -0.55% (inactive) |
| [O-][n+]1onc2c1CCc1nnc(-c3ccccc3)cc1-2 | 93.5% (inactive) | 113% (inactive) | 76.2% (inactive) | 43.7% (inactive) | 32.6% | 76.2% | -1.18% (inactive) | 8.03% (inactive) |
| O=C(NCc1ccco1)c1cccc(S(=O)(=O)N2CCCCC2)c1 | 110% (inactive) | 99.3% (inactive) | 90.9% (inactive) | -5.04% (inactive) | 96% | 90.9% | 4.66% (inactive) | 8.73% (inactive) |
| O=C(NCCC1=CCCCC1)C1CCN(S(=O)(=O)c2cnc[nH]2)CC1 | 83% (inactive) | 111% (inactive) | 104% (inactive) | 15.5% (inactive) | 88.1% | 104% | -5.6% (inactive) | -1.27% (inactive) |
| COCC(=O)n1nc(NCc2ccc(OC)cc2)nc1NCc1ccc(OC)cc1 | 116% (inactive) | 105% (inactive) | 99.8% (inactive) | 9.29% (inactive) | 90.5% | 99.8% | 53.3% (active) | 28.6% (inactive) |
| CCOC(=O)C1CSc2[nH]c(=O)sc2C1c1ccccc1 (stereo unspecified) | 100% (inactive) | 117% (inactive) | 93.2% (inactive) | -9.41% (inactive) | 103% | 93.2% | 0.95% (inactive) | -2% (inactive) |
| CC(C)CN(CC(C)C)c1nc(N)c(C#N)c(CC#N)c1C#N | 106% (inactive) | 114% (inactive) | 86.7% (inactive) | 13.6% (inactive) | 73.1% | 86.7% | -5.6% (inactive) | -1.27% (inactive) |
| Cc1ccc(S(=O)(=O)N2CCN(C(=O)CSc3nc4ccccc4c(=O)[nH]3)CC2)c(C)c1 | 99% (inactive) | 77.4% (inactive) | 85.1% (inactive) | 16.8% (inactive) | 68.2% | 85.1% | -6.53% (inactive) | -3.64% (inactive) |
| NC(=O)c1c(NC(=O)Cc2cccs2)sc2c1CCC2 | 103% (inactive) | 97.3% (inactive) | 94.3% (inactive) | 3.05% (inactive) | 91.3% | 94.3% | -0.27% (inactive) | -6.94% (inactive) |
| CCN(CC)C(=O)CSC1=C(C#N)C(c2ccco2)C(C(=O)OCCOC)=C(C)N1 (stereo unspecified) | 116% (inactive) | 101% (inactive) | 78% (inactive) | 6.37% (inactive) | 71.6% | 78% | -6.16% (inactive) | 2.58% (inactive) |
| O=c1c2ccccc2c(/C=N/n2cnnc2)c(O)n1-c1ccccc1 | 84% (inactive) | 103% (inactive) | 100% (inactive) | 16.3% (inactive) | 83.9% | 100% | -7.7% (inactive) | -3.09% (inactive) |
| CCc1nnc(NC(=O)CSc2nnc(-c3cc4ccccc4cc3O)n2CC)s1 | 84% (inactive) | 78.4% (inactive) | 90.1% (inactive) | 1.08% (inactive) | 89.1% | 90.1% | -1.95% (inactive) | -3.28% (inactive) |
| CCc1nnc(-n2nc(C)cc2-c2ccccc2)n1N | 107% (inactive) | 118% (inactive) | 93.5% (inactive) | 2.83% (inactive) | 90.7% | 93.5% | -2.47% (inactive) | -1.8% (inactive) |
| CC(=O)Nc1nc(=S)ss1 | 135% (inactive) | 103% (inactive) | 87.5% (inactive) | -8.28% (inactive) | 95.7% | 87.5% | -1.3% (inactive) | -0.33% (inactive) |
| COc1ccc(NC(=O)Cn2nnc(-c3ccccc3F)n2)cc1Cl | 116% (inactive) | 104% (inactive) | 95.5% (inactive) | 3.27% (inactive) | 92.3% | 95.5% | -8.22% (inactive) | 0.18% (inactive) |

| SMILES | viability [1] | viability [2] | viability [3] | differential viability (reversal) ([4]; H69AR cells + 2 uM doxorubicin) | viability [4, 7] | viability [4, 8] | inhibition [5] | inhibition [6] |
| --- | --- | --- | --- | --- | --- | --- | --- | --- |
| CC(=O)Nc1ccc(S(=O)(=O)N2CCN(c3cc(C)nc4ccccc34)CC2)cc1 | 103% (inactive) | 96.7% (inactive) | 87.1% (inactive) | 0.84% (inactive) | 86.2% | 87.1% | -5.41% (inactive) | -3.09% (inactive) |
| c1ccc2c(NC3CCCC3)nnc(NC3CCCC3)c2c1 | 60% (inactive) | 83.1% (inactive) | 91.4% (inactive) | 1.81% (inactive) | 89.6% | 91.4% | -0.92% (inactive) | -7.46% (inactive) |
| O=C(NC1CCCC1)C(c1cccs1)N(Cc1ccco1)C(=O)Cn1nnc(-c2cccs2)n1 (stereo unspecified) | 71% (inactive) | 87.3% (inactive) | 92.8% (inactive) | -1.47% (inactive) | 94.3% | 92.8% | -8.22% (inactive) | -0.48% (inactive) |
| COCCNC(=S)c1ccc(OC)cc1 | 118% (inactive) | 112% (inactive) | 86% (inactive) | 8.94% (inactive) | 77.1% | 86% | -8.27% (inactive) | 5.27% (inactive) |
| CCn1cc(C(=O)NCc2ccco2)c(=O)c2cc(F)c(N3CCN(C(=O)c4ccco4)CC3)cc21 | 94% (inactive) | 62.4% (inactive) | 58.6% (inactive) | 40.8% (inactive) | 17.7% | 58.6% | -7.4% (inactive) | -1.45% (inactive) |
| Cc1cccc2c(=O)oc(-c3ccc4c(c3)C(=O)N(CC3CCCO3)C4=O)nc12 (stereo unspecified) | 95% (inactive) | 101% (inactive) | 98.7% (inactive) | 5.85% (inactive) | 92.8% | 98.7% | -4.25% (inactive) | 6.77% (inactive) |
| COCCSc1nnc(NC(=O)CSCc2ccccc2)s1 | 102% (inactive) | 103% (inactive) | 93.1% (inactive) | 6.87% (inactive) | 86.3% | 93.1% | -11% (inactive) | 0.97% (inactive) |
| COc1ccc2c(C)nc(Nc3nc(C)cc(C)n3)nc2c1 | 84% (inactive) | 114% (inactive) | 87.3% (inactive) | -6.58% (inactive) | 93.9% | 87.3% | -6.08% (inactive) | 0% (inactive) |
| Nc1nc(N)c2nc(-c3ccccc3)c(N)nc2n1 | 128% (inactive) | 90.5% (inactive) | 73.3% (inactive) | -4.71% (inactive) | 78% | 73.3% | -2.08% (inactive) | 1.5% (inactive) |
| Cn1cc(C(=O)NC2CCCCCCC2)c(=O)c2cc(S(=O)(=O)N3CCCC3)ccc21 | 76.5% (inactive) | 79.8% (inactive) | 90.9% (inactive) | 0.325% (inactive) | 90.6% | 90.9% | -5.95% (inactive) | -4.67% (inactive) |
| c1cc2c(cc1Cn1cnnn1)OCO2 | 96% (inactive) | 96.9% (inactive) | 105% (inactive) | 12.3% (inactive) | 92.7% | 105% | -1.95% (inactive) | 4.26% (inactive) |
| O=C(Nc1cnn(Cc2ccc(F)cc2)c1)c1cnccn1 | 117% (inactive) | 85.2% (inactive) | 98.8% (inactive) | 1.69% (inactive) | 97.1% | 98.8% | -2.34% (inactive) | 3.93% (inactive) |
| CC(C)Oc1cc2oc(=O)c3c(c2cc1Cl)CCC3 | 66% (inactive) | 99% (inactive) | 98.2% (inactive) | 19.7% (inactive) | 78.6% | 98.2% | -7.4% (inactive) | 0.97% (inactive) |
| Cn1c(Cc2ccccc2)nnc1SCC(=O)N1CCOCC1 | 91% (inactive) | 95.6% (inactive) | 101% (inactive) | 6.17% (inactive) | 94.8% | 101% | -1.08% (inactive) | 28.7% (inactive) |
| O=C(O)CC1Sc2nc3ccccc3n2C1=O (stereo unspecified) | 105% (inactive) | 111% (inactive) | 102% (inactive) | 6.67% (inactive) | 95.4% | 102% | -6.08% (inactive) | -5.27% (inactive) |
| COc1ccc(-c2nsc(SCC(=O)Nc3cc(C)on3)n2)cc1 | 79% (inactive) | 79.4% (inactive) | 84.8% (inactive) | -5.36% (inactive) | 90.2% | 84.8% | -5.07% (inactive) | 3.09% (inactive) |
| Cc1ccc2c(c1)NC(=O)C(CC(=O)NCCCN1CCN(c3cc(Cl)ccc3C)CC1)O2 (stereo unspecified) | 75.5% (inactive) | 1.67% (active) | 22.9% (active) | -17.8% (inactive) | 40.7% | 22.9% | 3.07% (inactive) | 0.98% (inactive) |
| CCn1nnnc1SCC(=O)Nc1nc(-c2cccs2)cs1 | 110% (inactive) | 83.8% (inactive) | 86.5% (inactive) | 18.2% (inactive) | 68.3% | 86.5% | -11% (inactive) | 3.87% (inactive) |
